Calls of active or inactive are those of the source. The calls are words filed in the database; no cut-off is given here.
Columns and labels:
RAW264.7 [1] = assay: Inhibition of IFN-gamma/LPS-induced PGE2 production in mouse RAW264.7 cells at 50 uM after 17 to 20 hrs by EIA method; format: functional
Method in brief: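 In RAW 264.7 cells seeded at 4 × 10⁵/well and attached for 2 h at 37 °C, compound was added with LPS, using 0.1% final DMSO as vehicle. Incubation ran 17–20 h at 37 °C, 5% CO₂. Supernatant PGE₂ was quantified by EIA from a standard curve and expressed as percent inhibition at a single test concentration.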

[2] = Cytotoxicity against mouse RAW264.7 cells assessed as cell viability by MTT assay; format: cell-based; parameters: concentration or dose not given beside the values; details: read-out: Activity
Method in brief: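 After the 17–20 h LPS co-treatment of RAW 264.7 cells (0.1% DMSO vehicle), the supernatant was removed and MTT (0.05 mg/mL) was added. Cells were held at 37 °C for 4 h. Formazan was dissolved in 100% DMSO and absorbance was read at 570 nm. Results are given as % viability. Culture viability before use was >95% by trypan blue.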

RAW264.7 [3] = assay: Inhibition of IFN-gamma/LPS-induced PGE2 production in mouse RAW264.7 cells after 17 to 20 hrs by EIA method; format: functional, cell-based
Method in brief: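 RAW 264.7 cells (4 × 10⁵/well) attached for 2 h at 37 °C, 5% CO₂. They were then co-incubated with LPS and compound in DMSO (0.1% final) for 17–20 h. Supernatant PGE₂ was measured by EIA against a standard curve. Dose-response testing spanned 0.78 to 50; group differences were tested by one-way ANOVA with Dunnett's test.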

RAW264.7 [4] = assay: Inhibition of IFN-gamma/LPS-induced nitric oxide production in mouse RAW264.7 cells by Griess assay; format: functional, cell-based

| IC50 (RAW264.7 [3]) [µM] | IC50 (RAW264.7 [4]) [µM] | SMILES | inhibition (RAW264.7 [1]) | viability [2] [%] | inhibition at 50 µM (RAW264.7 [1]) [%] |
| --- | --- | --- | --- | --- | --- |
|  |  | COc1ccc(C(=O)/C=C/c2ccc(C)cc2)c(O)c1 | inactive | 97 |  |
|  |  | CC(C)=CCOc1ccc(/C=C2\Oc3ccccc3C2=O)cc1 |  | > 100 | 77 |
|  |  | COc1cc2c(cc1CC=C(C)C)C(=O)/C(=C/c1ccc(OC)c(OC)c1)O2 |  | > 100 | 83 |
|  |  | COc1cc(O)c(C(=O)/C=C/c2ccc(O)c(O)c2)cc1CC=C(C)C |  | > 100 | 61 |
|  |  | COc1ccc2c(=O)c(OCC=C(C)C)c(-c3ccc(OC)c(OC)c3)oc2c1 |  | > 100 | 58 |
|  |  | COc1ccc2c(=O)c(OCC=C(C)C)c(-c3ccc(C)cc3)oc2c1 |  | > 100 | 41 |
| 2.1 | 13.8 | COc1cc(O)c(C(=O)/C=C/c2ccc(OC)c(OC)c2)cc1CC=C(C)C |  | > 100 | 90 |
|  |  | COc1cc2c(cc1CC=C(C)C)C(=O)/C(=C/c1ccc(C)cc1)O2 | inactive | > 100 |  |
|  |  | CC(C)=CCOc1ccc2c(c1)O/C(=C\c1ccc(C)cc1)C2=O |  | > 100 | 43 |
|  |  | COc1cc(O)c(C(=O)/C=C/c2ccc(-c3ccc(F)cc3)cc2)cc1CC=C(C)C |  | > 100 | 63 |
|  |  | COc1ccc2c(c1)O/C(=C\c1ccc(C)cc1)C2=O |  | > 100 | 78 |
|  |  | COc1ccc2c(c1)O/C(=C\c1ccc(OC)c(OC)c1)C2=O |  | > 100 | 76 |
|  |  | COc1cc(O)c(C(=O)/C=C/c2ccc(Br)cc2)cc1CC=C(C)C |  | > 100 | 70 |
|  |  | COc1ccc(C(=O)/C=C/c2ccc(OC)c(OC)c2)c(O)c1 |  | > 100 | 75 |
|  |  | COc1ccc2c(=O)c(O)c(-c3ccc(OC)c(OC)c3)oc2c1 |  | 82 | 80 |
|  |  | COc1cc(O)c(C(=O)/C=C/c2ccc(C)cc2)cc1CC=C(C)C |  | > 100 | 64 |
|  |  | COc1cc(O)c(C(=O)/C=C/c2cccc(-c3ccc(F)cc3)c2)cc1CC=C(C)C | inactive | > 100 |  |
| 0.1 |  | CS(=O)(=O)Nc1ccc([N+](=O)[O-])cc1OC1CCCCC1 [NS-398] |  | > 100 | 97 |
|  |  | COc1ccc2c(=O)c(O)c(-c3ccc(C)cc3)oc2c1 |  | 78 | 70 |

Reference: ChEMBL document CHEMBL3352056, “Inhibition of prostaglandin E(2) production by synthetic minor prenylated chalcones and flavonoids: synthesis, biological activity, crystal structure, and in silico evaluation” (Bioorg Med Chem Lett, 2014)
